Data: ChEMBL document CHEMBL1131077, “3,5-Dihydro-4H-2,3-benzodiazepine-4-thiones: a new class of AMPA receptor antagonists” (J Med Chem, 1998)

What was measured:
[1] = Relative lipophilicity; assay type: physicochemical; conditions: TLC, acetone/water 2:1 mobile phase
Procedure, shortened: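 Reversed-phase TLC on plates pre-dried 1 h at 105 °C, developed in acetone/water 2:1 (v/v); 1 µL of 3 mg/mL CHCl3 solution spotted. Rf averaged over five runs with varied spot positions; Rm = log[(1/Rf) − 1].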

Mus musculus [2] = species on record: Mus musculus; test: (§1) Dose which induced 50% of mice to fall from the rotarod; assay type: functional
Procedure, shortened: (§2)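 Male Swiss mice (20–26 g, 48–54 days old), groups of 10, pretrained on a 3 cm rotarod at 8 rpm; tested 30 min after ip dosing. Failure meant falling within 2 min. TD50 by Litchfield–Wilcoxon, at least 32 animals.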

Mus musculus [3] = species on record: Mus musculus; test: Anticonvulsant activity against audiogenic seizures in DBA/2 mice (value required to prevent clonic phases of seizures).; assay type: functional
Procedure, shortened: (§3)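 DBA/2 mice (8–12 g, 22–25 days old, either sex), groups of 10, given drug or vehicle ip (50% DMSO/50% saline, 0.1 mL/10 g) 30 min before auditory stimulation; latency and incidence of seizure phases scored. ED50 per phase by Litchfield–Wilcoxon, at least 32 animals per value.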

Mus musculus [4] = species on record: Mus musculus; test: Anticonvulsant activity against clonic phase of the audiogenic seizures after pretreatment with aniracetam in DBA/2 mice; assay type: functional
Procedure, shortened: (§4)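 DBA/2 mice (8–12 g, 22–25 days old, either sex) pretreated with aniracetam, then given the benzodiazepine ip in 50% DMSO/50% saline; sound stimulation 30 min after dosing, with clonic or tonic phase scored. ED50 by Litchfield–Wilcoxon (at least 32 animals), compared with benzodiazepine alone.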

Mus musculus [5] = species on record: Mus musculus; test: Anticonvulsant activity against audiogenic seizures in DBA/2 mice (value required to prevent tonic phases of seizures).; assay type: functional; procedure, shortened: as §3
[6] = Therapeutic index (TD50/ED50) from the clonic phase of the audiogenic seizures
Procedure, shortened: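 Ratio of rotarod TD50 (Swiss mice, 30 min after ip dosing) to ED50 for clonic phase of audiogenic seizures in DBA/2 mice (30 min after ip dosing). Both values from Litchfield–Wilcoxon fits, in µmol/kg.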

Mus musculus [7] = species on record: Mus musculus; test: Anticonvulsant activity against maximal electroshock (MES) seizures in swiss mice; assay type: functional
Procedure, shortened: (§5)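 Swiss mice dosed ip (50% DMSO/saline) 45 min before ear-clip electroshock (50 mA, 20 ms pulses, 35 Hz, 400 ms). Protection taken as abolition of tonic hindlimb extension. Four to five doses, 8–10 mice each; ED50 by Litchfield–Wilcoxon.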

Mus musculus [8] = species on record: Mus musculus; test: Anticonvulsant activity against pentylenetetrazole (PTZ)-induced seizures in swiss mice; assay type: functional
Procedure, shortened: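 Male Swiss mice (20–26 g, 42–48 days old) dosed ip in 50% DMSO/saline 45 min before PTZ 85 mg/kg sc (CD97); watched 30 min. Protection meant no clonic spasm lasting at least 5 s. ED50 by Litchfield–Wilcoxon.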

Mus musculus [9] = test: Anticonvulsant activity against tonic seizures induced by icv injection of AMPA in DBA/2 mice; assay type: functional; conditions: central
Mus musculus [10] = species on record: Mus musculus; test: Anticonvulsant activity against clonic phase of the audiogenic seizures after concomitant with flumazenil at 8.24 umol dose in DBA/2 mice; assay type: functional
Procedure, shortened: (§6)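 DBA/2 mice (8–12 g, 22–25 days old, either sex) given test drug ip in 50% DMSO/50% saline together with flumazenil at the stated dose, then auditory stimulation 30 min after dosing; clonic or tonic phase scored in groups of 10. ED50 by Litchfield–Wilcoxon, at least 32 animals per value.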

Mus musculus [11] = species on record: Mus musculus; test: Anticonvulsant activity against tonic phase of the audiogenic seizures after concomitant with flumazenil at 24.72 umol dose in DBA/2 mice; assay type: functional; procedure, shortened: as §6
Mus musculus [12] = species on record: Mus musculus; test: Anticonvulsant activity against tonic phase of the audiogenic seizures after concomitant with flumazenil at 8.24 umol dose in DBA/2 mice; assay type: functional; procedure, shortened: as §6
Mus musculus [13] = species on record: Mus musculus; test: Anticonvulsant activity against clonic phase of the audiogenic seizures after concomitant with flumazenil at 24.72 umol dose in DBA/2 mice; assay type: functional; procedure, shortened: as §6
Mus musculus [14] = species on record: Mus musculus; test: Anticonvulsant activity against tonic phase of the audiogenic seizures after pretreatment with aniracetam in DBA/2 mice; assay type: functional; procedure, shortened: as §4
[15] = as §1; assay type: ADME; conditions: mouse, in vivo; procedure, shortened: as §2
Mus musculus [16] = test: Anticonvulsant activity against clonic seizures induced by icv injection of AMPA in DBA/2 mice; assay type: functional; conditions: central
Mus musculus [17] = species on record: Mus musculus; test: Anticonvulsant activity against maximal electroshock (MES ) seizures in swiss mice; assay type: functional; procedure, shortened: as §5

| Rm [1] | Compound | TD50 (Mus musculus [2]) | ED50 (Mus musculus [3]) | ED50 (Mus musculus [5]) | selectivity ratio [6] | further results |
| --- | --- | --- | --- | --- | --- | --- |
| 0.092 | COc1cc2c(cc1OC)C(c1cccc([N+](=O)[O-])c1)=NN=C(S)C2 |  |  |  |  |  |
| -0.421 | COc1cc2c(cc1OC)C(c1ccc(N)cc1)=NN(C)C(=O)C2 | 159 µmol/kg |  |  |  |  |
| -0.113 | COc1cc2c(cc1OC)C(c1ccc([N+](=O)[O-])cc1)=NNC(=O)C2 |  |  |  |  |  |
| 0.035 | COc1cc2c(cc1OC)C(c1ccc(Br)cc1)=NNC(=O)C2 | 226 µmol/kg |  |  |  |  |
| 0.11 | COc1cc2c(cc1OC)C(c1ccc([N+](=O)[O-])cc1)=NN(C)C(=O)C2 |  |  |  |  |  |
| -0.135 | COc1cc2c(cc1OC)C(c1cccc([N+](=O)[O-])c1)=NNC(=O)C2 |  |  |  |  |  |
| -0.542 | COc1cc2c(cc1OC)C(c1cccc(N)c1)=NNC(=O)C2 | 51.5 µmol/kg |  |  |  |  |
| -0.244 | COc1cc2c(cc1OC)C(c1ccccc1)=NNC(=O)C2 |  | 33.9 µmol/kg |  |  |  |
| -0.63 | COc1cc2c(cc1OC)C(c1ccc(N)cc1)=NNC(=O)C2 |  |  |  |  | ED50 (Mus musculus [4]): 65.4 µmol/kg |
| -0.003 | COc1cc2c(cc1OC)C(c1ccccc1)=NN(C)C(=O)C2 | 154 µmol/kg |  |  |  |  |
| 0.012 | COc1cc2c(cc1OC)C(c1ccc(Cl)cc1)=NNC(=O)C2 | 240 µmol/kg |  |  |  |  |
| 0.263 | COc1cc2c(cc1OC)C(c1ccc(Br)cc1)=NN(C)C(=O)C2 |  |  |  |  |  |
| 0.282 | COc1cc2c(cc1OC)C(c1ccccc1)=NN(C)C(=S)C2 | 97.1 µmol/kg | 30.6 µmol/kg | 24.7 µmol/kg | 3.17 |  |
| 0.244 | COc1cc2c(cc1OC)C(c1ccc(Cl)cc1)=NN=C(S)C2 | 193 µmol/kg | 82.4 µmol/kg | 55 µmol/kg | 3.26 |  |
| -0.259 | COc1cc2c(cc1OC)C(c1cccc(N)c1)=NN=C(S)C2 | 76.7 µmol/kg | 18.8 µmol/kg | 9.1 µmol/kg | 4.08 |  |
| -0.072 | COc1cc2c(cc1OC)C(c1ccc(N)cc1)=NN(C)C(=S)C2 | 130 µmol/kg | 29.8 µmol/kg | 20.3 µmol/kg | 4.35 |  |
| 0.014 | COc1cc2c(cc1OC)C(c1ccccc1)=NN=C(S)C2 |  | 19.7 µmol/kg | 15 µmol/kg | 5.02 | ED50 (Mus musculus [7]): 27.8 µmol/kg; ED50 (Mus musculus [8]): 33.7 µmol/kg; ED50 (Mus musculus [9]): 31.1 µmol/kg; ED50 (Mus musculus [10]): 22.4 µmol/kg; ED50 (Mus musculus [4]): 98 µmol/kg; ED50 (Mus musculus [11]): 12.6 µmol/kg; ED50 (Mus musculus [12]): 13.6 µmol/kg; ED50 (Mus musculus [13]): 19.3 µmol/kg; ED50 (Mus musculus [14]): 69.1 µmol/kg; TD50 [15]: 98.9 µmol/kg; ED50 (Mus musculus [16]): 43.1 µmol/kg |
| 0.269 | COc1cc2c(cc1OC)C(c1ccc(Br)cc1)=NN=C(S)C2 | 73 µmol/kg | 52.1 µmol/kg | 33.3 µmol/kg | 1.4 |  |
| 0.575 | COc1cc2c(cc1OC)C(c1ccc(Br)cc1)=NN(C)C(=S)C2 |  | 105 µmol/kg | 60.4 µmol/kg |  |  |
| -0.308 | COc1cc2c(cc1OC)C(c1ccc(N)cc1)=NN=C(S)C2 |  | 6.3 µmol/kg | 3.3 µmol/kg | 6.76 | ED50 (Mus musculus [8]): 15.4 µmol/kg; ED50 (Mus musculus [9]): 11.9 µmol/kg; ED50 (Mus musculus [10]): 6.9 µmol/kg; ED50 (Mus musculus [17]): 7.75 µmol/kg; ED50 (Mus musculus [4]): 46.1 µmol/kg; ED50 (Mus musculus [11]): 3.22 µmol/kg; ED50 (Mus musculus [12]): 3.24 µmol/kg; ED50 (Mus musculus [13]): 7.1 µmol/kg; ED50 (Mus musculus [14]): 38.5 µmol/kg; TD50 [15]: 42.6 µmol/kg; ED50 (Mus musculus [16]): 17.1 µmol/kg |
| 0.333 | COc1cc2c(cc1OC)C(c1ccc([N+](=O)[O-])cc1)=NN(C)C(=S)C2 |  | 103 µmol/kg | 81.5 µmol/kg |  |  |
| 0.122 | COc1cc2c(cc1OC)C(c1ccc([N+](=O)[O-])cc1)=NN=C(S)C2 | > 150 µmol/kg | 93.4 µmol/kg | 69.8 µmol/kg |  |  |

| Compound | Rm [1] | TD50 (Mus musculus [2]) | ED50 (Mus musculus [3]) | ED50 (Mus musculus [5]) | selectivity ratio [6] | further results |
| --- | --- | --- | --- | --- | --- | --- |
| CC1=NN=C(c2ccc(N)cc2)c2cc3c(cc2C1)OCO3 [GYKI-52466] | -0.308 |  |  |  |  |  |
